# Assay results published in ChEMBL document CHEMBL1137710, “Synthesis and in vitro antitumor activity of new quinoxaline derivatives” (2009).
# Key:
# Format in all cases: functional
# SF-295 = experiment: Growth inhibition of human SF295 cells after 48 hrs by sulforhodamine B assay; conditions: SF-295, 48 h
# Summary of the method: (§1)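 NCI 60-human-tumor-cell-line panel, with compounds tested over a 5-log dose range. Values are taken from dose-response curves as log10 molar concentrations: GI50 is 50% net growth inhibition, TGI is total growth inhibition, and LC50 is 50% net cell death.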
# MDA-MB-435 = experiment: Growth inhibition of human MDA-MB-435 cells after 48 hrs by sulforhodamine B assay; conditions: MDA-MB-435, 48 h; summary of the method: as §1
# LOX IMVI = experiment: Growth inhibition of human LOXIMVI cells after 48 hrs by sulforhodamine B assay; summary of the method: as §1
# HCT-116 = experiment: Growth inhibition of human HCT116 cells after 48 hrs by sulforhodamine B assay; conditions: HCT-116, 48 h; summary of the method: as §1
# DU-145 = experiment: Growth inhibition of human DU145 cells after 48 hrs by sulforhodamine B assay; conditions: DU-145, 48 h; summary of the method: as §1
# UACC-62 = experiment: Growth inhibition of human UACC62 cells after 48 hrs by sulforhodamine B assay; conditions: UACC-62, 48 h
# Summary of the method: (§2)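 Run in the NCI 60-human-tumour-cell-line panel, tested over a 5-log dose range. Dose–response curves gave three values per cell line, each as a log10 molar concentration: GI50 (50% inhibition of net cell growth), TGI (total inhibition of net growth) and LC50 (50% net cell death). The mean graph midpoint is the arithmetic mean over all lines, with insensitive lines entered at the highest concentration tested.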
# K562 = experiment: Growth inhibition of human K562 cells after 48 hrs by sulforhodamine B assay; conditions: K562, 48 h; summary of the method: as §1
# 786-0 = experiment: Growth inhibition of human 786-0 cells after 48 hrs by sulforhodamine B assay; conditions: 786-0, 48 h; summary of the method: as §1
# HOP-62 = experiment: Growth inhibition of human HOP62 cells after 48 hrs by sulforhodamine B assay; conditions: HOP-62, 48 h; summary of the method: as §1
# SK-MEL-28 = experiment: Growth inhibition of human SK-MEL-28 cells after 48 hrs by sulforhodamine B assay; conditions: SK-MEL-28, 48 h; summary of the method: as §1
# SK-MEL-5 = experiment: Growth inhibition of human SK-MEL-5 cells after 48 hrs by sulforhodamine B assay; conditions: SK-MEL-5, 48 h; summary of the method: as §1
# NCI-H23 = experiment: Growth inhibition of human NCI-H23 cells after 48 hrs by sulforhodamine B assay; conditions: NCI-H23, 48 h; summary of the method: as §1
# SF-268 [1] = experiment: Growth inhibition of human SF268 cells after 48 hrs by sulforhodamine B assay; conditions: SF-268, 48 h; summary of the method: as §1
# M14 = experiment: Growth inhibition of human M14 cells after 48 hrs by sulforhodamine B assay; conditions: M14, 48 h; summary of the method: as §1
# SF-268 [2] = experiment: Anticancer activity against human SF268 cells assessed as cell growth at 100 uM after 48 hrs by sulforhodamine B assay; conditions: SF-268, 48 h, read-out: Activity
# IGROV-1 = experiment: Growth inhibition of human IGROV1 cells after 48 hrs by sulforhodamine B assay; conditions: IGROV-1, 48 h; summary of the method: as §1
# A549 = experiment: Growth inhibition of human A549 cells after 48 hrs by sulforhodamine B assay; conditions: A549, 48 h; summary of the method: as §1
# NCI-H322M = experiment: Growth inhibition of human NCI-H322M cells after 48 hrs by sulforhodamine B assay; summary of the method: as §1
# SK-MEL-2 = experiment: Growth inhibition of human SK-MEL-2 cells after 48 hrs by sulforhodamine B assay; conditions: SK-MEL-2, 48 h; summary of the method: as §1
# MCF7 [3] = experiment: Anticancer activity against human MCF7 cells assessed as cell growth at 100 uM after 48 hrs by sulforhodamine B assay; conditions: MCF7, 48 h, read-out: Activity
# CAKI-1 = experiment: Growth inhibition of human Caki1 cells after 48 hrs by sulforhodamine B assay; conditions: CAKI-1, 48 h; summary of the method: as §1
# UO-31 = experiment: Growth inhibition of human UO31 cells after 48 hrs by sulforhodamine B assay; conditions: UO-31, 48 h; summary of the method: as §2
# NCI-H460 = experiment: Anticancer activity against human NCI-H460 cells assessed as cell growth at 100 uM after 48 hrs by sulforhodamine B assay; conditions: NCI-H460, 48 h, read-out: Activity
# SW-620 = experiment: Growth inhibition of human SW620 cells after 48 hrs by sulforhodamine B assay; conditions: SW-620, 48 h; summary of the method: as §2
# U-251 = experiment: Growth inhibition of human U251 cells after 48 hrs by sulforhodamine B assay; conditions: U-251, 48 h; summary of the method: as §2
# [4] = Growth inhibition of human […] cells after 48 hrs by sulforhodamine B assay; summary of the method: as §1
# SK-OV-3 = experiment: Growth inhibition of human SKOV3 cells after 48 hrs by sulforhodamine B assay; conditions: SK-OV-3, 48 h; summary of the method: as §1
# NCI-H522 = experiment: Growth inhibition of human NCI-H522 cells after 48 hrs by sulforhodamine B assay; conditions: NCI-H522, 48 h; summary of the method: as §1
# MCF7 [5] = experiment: Growth inhibition of human MCF7 cells after 48 hrs by sulforhodamine B assay; conditions: MCF7, 48 h; summary of the method: as §1
# OVCAR-4 = experiment: Growth inhibition of human OVCAR4 cells after 48 hrs by sulforhodamine B assay; conditions: OVCAR-4, 48 h; summary of the method: as §1
# [6] = read-out: pLC50 (the source's name) (converted)
compound,measurement,setting,value
COc1cc(CNc2nc3cc(N)cc(N)c3nc2-c2ccccc2)cc(OC)c1,GI50,SF-295,14.1 µM
same,LC50 (50% net cell kill),SF-295,87.1 µM
same,TGI,SF-295; read-out: pTGI (converted),35.5 µM
same,GI50,MDA-MB-435,2.14 µM
same,TGI,MDA-MB-435; read-out: pTGI (converted),4.27 µM
same,GI50,LOX IMVI,4.47 µM
same,LC50,LOX IMVI,> 100 µM
same,TGI,LOX IMVI; read-out: pTGI (converted),81.3 µM
same,GI50,HCT-116,3.09 µM
same,LC50 (concentration causing 50% net cell death),HCT-116,72.4 µM
same,TGI,HCT-116; read-out: pTGI (converted),11.2 µM
same,GI50,DU-145,29.5 µM
same,CC50,DU-145; [6],> 100 µM
same,TGI,DU-145; read-out: pTGI (converted),> 100 µM
same,GI50,UACC-62,5.37 µM
same,CC50,UACC-62; [6],> 100 µM
same,TGI,UACC-62; read-out: pTGI (converted),30.9 µM
same,GI50,K562,3.63 µM
same,LC50,K562,> 100 µM
same,TGI,K562; read-out: pTGI (converted),9.33 µM
same,GI50,786-0,12.6 µM
same,CC50,786-0; [6],> 100 µM
same,TGI,786-0; read-out: pTGI (converted),44.7 µM
same,GI50,HOP-62,13.5 µM
same,LC50,HOP-62,72.4 µM
same,TGI,HOP-62; read-out: pTGI (converted),31.6 µM
same,GI50,SK-MEL-28,1.78 µM
same,CC50,SK-MEL-28; [6],> 100 µM
same,TGI,SK-MEL-28; read-out: pTGI (converted),8.71 µM
same,GI50,SK-MEL-5,12.9 µM
same,CC50,SK-MEL-5; [6],> 100 µM
same,TGI,SK-MEL-5; read-out: pTGI (converted),41.7 µM
same,GI50,NCI-H23,16.2 µM
same,LC50 (50% net cell kill concentration),NCI-H23,> 100 µM
same,TGI,NCI-H23; read-out: pTGI (converted),> 100 µM
same,GI50,SF-268 [1],5.37 µM
same,LC50,SF-268 [1],> 100 µM
same,TGI,SF-268 [1]; read-out: pTGI (converted),> 100 µM
same,GI50,M14,10 µM
same,CC50,M14; [6],> 100 µM
same,TGI,M14; read-out: pTGI (converted),49 µM
same,growth at 100 µM,SF-268 [2],-28%
same,GI50,IGROV-1,8.71 µM
same,CC50,IGROV-1; [6],> 100 µM
same,TGI,IGROV-1; read-out: pTGI (converted),56.2 µM
same,GI50,A549,33.1 µM
same,LC50,A549,> 100 µM
same,TGI,A549; read-out: pTGI (converted),> 100 µM
same,GI50,NCI-H322M,44.7 µM
same,LC50,NCI-H322M,> 100 µM
same,TGI,NCI-H322M; read-out: pTGI (converted),> 100 µM
same,GI50,SK-MEL-2,7.76 µM
same,CC50,SK-MEL-2; [6],> 100 µM
same,TGI,SK-MEL-2; read-out: pTGI (converted),40.7 µM
same,growth at 100 µM,MCF7 [3],-72%
same,GI50,CAKI-1,15.8 µM
same,CC50,CAKI-1; [6],> 100 µM
same,TGI,CAKI-1; read-out: pTGI (converted),> 100 µM
same,GI50,UO-31,4.07 µM
same,CC50,UO-31; [6],> 100 µM
same,TGI,UO-31; read-out: pTGI (converted),> 100 µM
same,growth at 100 µM,NCI-H460,-1%
same,GI50,SW-620,4.47 µM
same,CC50,SW-620; [6],> 100 µM
same,TGI,SW-620; read-out: pTGI (converted),> 100 µM
same,GI50,U-251,5.13 µM
same,LC50 (50% net cell kill),U-251,> 100 µM
same,TGI,U-251; read-out: pTGI (converted),> 100 µM
same,GI50,[4],2.19 µM
same,LC50,[4],> 100 µM
same,TGI,[4]; read-out: pTGI (converted),6.17 µM
same,GI50,SK-OV-3,15.1 µM
same,CC50,SK-OV-3; [6],> 100 µM
same,TGI,SK-OV-3; read-out: pTGI (converted),53.7 µM
same,GI50,NCI-H522,2.88 µM
same,LC50,NCI-H522,> 100 µM
same,TGI,NCI-H522; read-out: pTGI (converted),22.9 µM
same,GI50,MCF7 [5],8.32 µM
same,CC50,MCF7 [5]; [6],> 100 µM
same,TGI,MCF7 [5]; read-out: pTGI (converted),> 100 µM
same,GI50,OVCAR-4,0.0141 µM
same,CC50,OVCAR-4; [6],3.24 µM
same,TGI,OVCAR-4; read-out: pTGI (converted),0.977 µM
